Inconclusive results are not listed.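 The calls were made as follows, unless noted: active = inhibition over a set limit, the all-compound mean plus 3 SD, in both replicate runs; inconclusive = over that limit in just one replicate run; inactive = at or under that limit in both runs.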
Key:
[1] = OD615 S. cerevisiae growth inhibition, permissive medium, pilot counter-assay, permissive growth control for S. cerevisiae lifespan shortening project (AID 705;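 active = growth inhibition above 25% in both replicates, a cutoff set 3 SD above the mean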); details: OD615, 24 h, at 10 µM, active compounds read high
Summary of the method: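 assay system = Saccharomyces cerevisiae strain carrying genetically modified DeaD replicative-lifespan system | medium = SC raffinose/galactose permissive medium | dosing = 10 µM single dose, 0.25% DMSO | schedule = 24 h compound exposure at 30 °C after 4 h pre-growth | measured by = OD at 615 nm | read-out basis = growth inhibition from lowered OD615 after 24 h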

[2] = Restrictive medium S. cerevisiae growth inhibition, OD615, pilot screen of yeast lifespan reduction project, restrictive growth control (AID 706;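 active = growth inhibition above a set limit, 3 SD over mean compound inhibition, in both replicates, cut at about 43% in these data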;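 also: modified DeaD lifespan yeast strain shifted to restrictive glucose medium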); details: OD615, 48 h, at 10 µM, active compounds read high
Summary of the method: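 Buffer or medium: CSMM-D glucose medium. Material: genetically modified Saccharomyces cerevisiae, DeaD replicative lifespan assay strain. Times: 48 h compound exposure at 30 °C. Measured by: optical density at 615 nm.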

[3] = viability gain of MRP-1-high H69AR cells under doxorubicin, pilot screen, MRP-1 activator project, CellTiter-Glo, duplicate (AID 807;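 active = viability increase at or above a cutoff of the median across tested compounds plus 3 SD, cut at about 8.5% in these data, passing the limit was not always enough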;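 also: compound pretreatment 18-22 h then 72 h combined with doxorubicin; 0% = doxorubicin alone and 100% = vehicle without doxorubicin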); details: H69AR viability with doxorubicin, CellTiter-Glo luminescence; at 10 µM; active compounds read high
[4] = growth suppression of beta-catenin knockout HCT116, pilot screen, human colon tumor cells (AID 823;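 active = cell viability at or below a set limit in both duplicate runs, the limit being the all-compound median minus 4 SD, cut at about 23% in these data, passing the limit was not always enough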;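 also: 0% = wells killed by 20 µM Hyamine and 100% = untreated DMSO cell wells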); details: CellTiter-Glo, 60 h, at 10 µM, active compounds read low
[5] = growth suppression of PTEN-deleted HCT116, pilot screen, cell-based, HCT116 clonal line, CellTiter-Glo (AID 824;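 active = viability at or below 27.92% in each of two runs, the all-compound median minus 4 SD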;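 also: 0% = 20 µM Hyamine control and 100% = vehicle cell control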); details: 60 h, at 10 µM, active compounds read low
[6] = inhibitors of the yeast RAM network, pilot screen, dse1pr::URA3 reporter, 5-FOA selection (AID 869);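 also: 0% = DMSO wells with no growth and 100% = 10 µM 1-NA-PP1 with full growth; RAM network block rescues cells from 5-FOA so hits raise OD615 growth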; details: S. cerevisiae dse1pr::URA3 5-FOA growth, OD615, 2 d; at 10 µM; active compounds read high; strain carries analog-sensitive mutant Cbk1 kinase
[7] = RAM signaling pathway blockade in yeast – S. cerevisiae, Pdr1DBD-CYC8 efflux-inhibited sensitized strain, primary screen (AID 1298;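 active = RAM network inhibition above 8.4% in each of two replicates, 3 SD over the compound average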;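 also: 0% = DMSO untreated cells without growth and 100% = 10 µM 1-NA-PP1 full growth; higher means more yeast growth rescued from 5-FOA killing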); details: S. cerevisiae cbk1-as DSE1-URA3 strain, 5-FOA growth OD615, 2 d; at 50 µM; active compounds read high

Brc1ccc2c(c1)c1nc3ccccc3nc1n2CCN1CCOCC1
inactive: growth inhibition [1] -11% | growth inhibition [2] -0.14% | viability increase [3] -5.95% | viability [4] 56% | viability [5] 59.4% | inhibition [6] 4.42% | RAM network inhibition [7] 5.58%

O=C(O)c1cc(S(=O)(=O)Nc2ccc3c(c2)OCCO3)c(Cl)cc1Cl
inactive: growth inhibition [1] -5.69% | growth inhibition [2] 3.62% | viability increase [3] -1.04% | viability [4] 95.1% | viability [5] 88.4% | inhibition [6] 2.01% | RAM network inhibition [7] -0.21%

Cc1noc(C)c1S(=O)(=O)N(CC(=O)Nc1ccc2c(c1)OCCO2)c1ccc(C(C)C)cc1
inactive: growth inhibition [1] -19.3% | growth inhibition [2] -5.11% | viability increase [3] -5.12% | viability [4] 56.8% | viability [5] 48.7% | inhibition [6] 1.71% | RAM network inhibition [7] 1.99%

CC(=O)Nc1nnc(SCC(=O)NC(C)(C)C)s1
inactive: growth inhibition [1] -6.89% | growth inhibition [2] 1.67% | viability increase [3] -0.33% | viability [4] 94.8% | viability [5] 98.8% | inhibition [6] 1.88% | RAM network inhibition [7] 0.36%

CCn1c(=O)cc(OCC(=O)Nc2ccccc2C#N)c2ccccc21
inactive: growth inhibition [1] -22.1% | growth inhibition [2] -8.12% | viability increase [3] -1.86% | viability [4] 95.1% | viability [5] 94.7% | inhibition [6] 2.12% | RAM network inhibition [7] 4.46%

Cc1c(C(=O)NCc2cccnc2)oc2ccc(S(=O)(=O)N3CC(C)CC(C)C3)cc12 (stereo not drawn)
inactive: growth inhibition [1] -3.33% | growth inhibition [2] 16.4% | viability increase [3] -4.52% | viability [4] 93% | viability [5] 87.1% | inhibition [6] 1.87% | RAM network inhibition [7] 2.77%

Cn1cccc1Cc1nnc(SCC(=O)NCc2ccccc2Cl)n1-c1ccc(F)cc1
inactive: growth inhibition [1] -7.31% | growth inhibition [2] 9.87% | viability increase [3] -5% | viability [4] 87% | viability [5] 86.5% | inhibition [6] 1.92% | RAM network inhibition [7] 8.74%

O=C(c1cnn2c(C(F)(F)F)cc(-c3ccco3)nc12)N1CCCCCC1
inactive: growth inhibition [1] -14.5% | growth inhibition [2] -11.4% | viability increase [3] -4.15% | viability [4] 91.3% | viability [5] 91.5% | inhibition [6] 0.705% | RAM network inhibition [7] 1.5%

CCn1c(CNC(=O)COC)nc2ccccc21
inactive: growth inhibition [1] -5.41% | growth inhibition [2] 0.165% | viability increase [3] 0.97% | viability [4] 105% | viability [5] 97.2% | inhibition [6] 0.7% | RAM network inhibition [7] 5.67%

CCOC(=O)N1CCC(NC(=O)CN2C(=O)CSc3nc(C)cc(C)c32)CC1
inactive: growth inhibition [1] -8.91% | growth inhibition [2] 6.29% | viability increase [3] -0.46% | viability [4] 109% | viability [5] 97.7% | inhibition [6] -0.65% | RAM network inhibition [7] 0.43%

O=C(NC(=O)c1ccccc1)OCC(F)(F)F
inactive: growth inhibition [1] -6.06% | growth inhibition [2] -1.48% | viability increase [3] 0.71% | viability [4] 98.9% | viability [5] 103% | inhibition [6] 0.34% | RAM network inhibition [7] 3.03%

CCC(=O)Nc1c2c(nn1-c1ccc(OC)cc1)CS(=O)C2 (stereo not drawn)
inactive: growth inhibition [1] -6.53% | growth inhibition [2] 5.54% | viability increase [3] 0.56% | viability [4] 102% | viability [5] 94.1% | inhibition [6] 1.37% | RAM network inhibition [7] 2.55%

O=S(=O)(CCc1nnc(-c2ccccc2)o1)c1ccc2ccccc2c1
inactive: growth inhibition [1] -16.3% | growth inhibition [2] -6.19% | viability increase [3] -1.86% | viability [4] 89.8% | viability [5] 91.8% | inhibition [6] 1.96% | RAM network inhibition [7] 10.4%

COc1ccc(CN2CC34C=CC(O3)C(C(=O)O)C4C2=O)cc1 (stereo not drawn)
inactive: growth inhibition [1] -1.83% | growth inhibition [2] -0.315% | viability increase [3] -0.17% | viability [4] 92.6% | viability [5] 97.1% | inhibition [6] 0.585% | RAM network inhibition [7] 3.17%

CCOC(=O)C1CCN(C(=O)c2cc3c(-c4ccc(OC)c(OC)c4)nn(C)c3s2)CC1
inactive: growth inhibition [1] -7.02% | growth inhibition [2] -7.66% | viability increase [3] -2.04% | viability [4] 107% | viability [5] 98.9% | inhibition [6] 0.595% | RAM network inhibition [7] 5.7%

NC(=O)c1cccc(S(=O)(=O)N2CC(c3ccccc3)CC2=O)c1 (stereo not drawn)
inactive: growth inhibition [1] -15.8% | growth inhibition [2] -15% | viability increase [3] -1.11% | viability [4] 99.5% | viability [5] 96.1% | inhibition [6] 0.075% | RAM network inhibition [7] -0.76%

CCNC(=O)CN(c1ccc(CC)cc1)S(C)(=O)=O
inactive: growth inhibition [1] -5% | growth inhibition [2] -18% | viability increase [3] -0.8% | viability [4] 97.9% | viability [5] 106% | inhibition [6] 0.76% | RAM network inhibition [7] 1.88%

Cc1ccc(-n2c(SCC(=O)NCC3CCCO3)nc3c(c2=O)SCC3)cc1 (stereo not drawn)
inactive: growth inhibition [1] -10.7% | growth inhibition [2] -16.9% | viability increase [3] -1.96% | viability [4] 100% | viability [5] 96.7% | inhibition [6] 3.09% | RAM network inhibition [7] 2.18%

CCOC(=O)c1c(-c2ccccc2)c(C(C)=O)c(=O)n(C)c1C
inactive: growth inhibition [1] -19% | growth inhibition [2] -9.79% | viability increase [3] -3.81% | viability [4] 95.9% | viability [5] 94.1% | inhibition [6] 4.63% | RAM network inhibition [7] 1.72%

CCN1CCN(C(C(=O)NC2CCCC2)c2ccc(Cl)cc2)CC1 (stereo not drawn)
inactive: growth inhibition [1] -14.8% | growth inhibition [2] 0.47% | viability increase [3] -4.44% | viability [4] 93.9% | viability [5] 93.1% | inhibition [6] 1.02% | RAM network inhibition [7] 3.71%

Cc1onc(-c2ccccc2Cl)c1C(=O)Nc1ccccc1C(N)=O
inactive: growth inhibition [1] -9.31% | growth inhibition [2] -29.5% | viability increase [3] -3.08% | viability [4] 90.2% | viability [5] 85.5% | inhibition [6] 0.895% | RAM network inhibition [7] 0.67%

CCOc1ccc(C2c3c(oc4ccccc4c3=O)C(=O)N2c2ccc(C)cn2)cc1OC (stereo not drawn)
inactive: growth inhibition [1] -7.41% | growth inhibition [2] 2.13% | viability increase [3] -4.09% | viability [4] 81.4% | viability [5] 83.7% | inhibition [6] 1.88% | RAM network inhibition [7] 4.03%

Cn1c(=O)oc2cc(S(=O)(=O)N3CCCC3)ccc21
inactive: growth inhibition [1] 4.02% | growth inhibition [2] -7.37% | viability increase [3] -2.12% | viability [4] 102% | viability [5] 97.2% | inhibition [6] 0.645% | RAM network inhibition [7] 0.66%

CCOC(=O)C1CCN(C(=O)Cn2cc3c(n2)CCC(C)C3)CC1 (stereo not drawn)
inactive: growth inhibition [1] -5.55% | growth inhibition [2] -0.07% | viability increase [3] 0.98% | viability [4] 97.6% | viability [5] 95.6% | inhibition [6] 1.87% | RAM network inhibition [7] 1.77%

Reference: PubChem BioAssay
